Tb hexokinase = Trypanosoma brucei hexokinase 1 inhibitors, primary screen, biochemical, G6PDH-coupled NADH absorbance, MLSCN library; hexokinase 1 [Trypanosoma brucei]; recombinant TbHK1, G6PDH-coupled NADH A340; inhibition, % at 10 µM; 220,000 compounds, 0.11% hits; AID 1430, 2008;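 active means inhibition of 50% or more in the single-dose primary screen; inactive means inhibition below 50%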
Calpain2 inh = inhibitors of pig calpain II, primary screen, biochemical, fluorogenic peptide substrate, 1536-well | purified calpain II, 30 min | inhibition, % at 16 µM | 220,000 compounds, 0.37% hits | AID 1236, 2008;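 active means inhibition above about 50%, limit read from the data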
NPY-Y2 antag = NPY-Y2 receptor antagonists, primary screen, cell-based. AID 793, 2007. inhibition, % at 2.7 µM. 140,000 compounds, 0.99% hits. NPY-Y2 expressing cells, antagonist mode. Neuropeptide Y receptor type 2 (Homo sapiens), P49146; in the data active means inhibition above about 17%;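 further: 0% = vehicle with agonist challenge and 100% = reference antagonist with challenge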
Target sequence (P49146 whole entry, looked up): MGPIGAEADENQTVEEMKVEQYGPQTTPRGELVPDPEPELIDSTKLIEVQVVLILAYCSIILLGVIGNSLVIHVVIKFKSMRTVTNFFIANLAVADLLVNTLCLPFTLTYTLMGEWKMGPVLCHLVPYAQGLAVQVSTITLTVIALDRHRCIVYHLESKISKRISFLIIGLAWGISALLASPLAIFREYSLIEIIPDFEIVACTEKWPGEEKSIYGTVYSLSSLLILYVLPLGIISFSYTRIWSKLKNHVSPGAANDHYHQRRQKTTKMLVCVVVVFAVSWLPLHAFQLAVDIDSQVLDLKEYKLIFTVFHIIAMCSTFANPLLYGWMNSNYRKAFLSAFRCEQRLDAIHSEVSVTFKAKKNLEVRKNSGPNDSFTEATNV
NPY1 pot ag = NPY-Y1 receptor potentiators or agonists, primary screen, cell-based. Neuropeptide Y receptor type 1 (Homo sapiens), P25929. NPY-Y1 expressing cells, potentiator/agonist activation. activation, % at 3.6 µM. 220,000 compounds, 0.37% hits; in the data active means activation above about 33%, passing the limit was not always enough;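 further: cells stimulated with NPY at EC10 then isoproterenol at EC100; 0% = low agonist plus stimulus and 100% = saturating agonist plus stimulus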
NPY-Y1 antag = NPY-Y1 receptor antagonists, primary screen, cell-based. HEK293-CNG Y1 cells, membrane potential fluorescence; NPY at EC95, then isoproterenol. inhibition, % at 3.6 µM. 200,000 compounds, 1% hits. AID 1040, 2008;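 active means inhibition above the campaign mean inhibition of all tested compounds plus 3 SD, cut at about 20% in these data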;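 further: 0% = DMSO wells given NPY plus isoproterenol and 100% = isoproterenol alone without NPY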
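Material: HEK293 cells co-expressing NPY Y1 receptor and cyclic-nucleotide gated channel. Timing: compound incubation 1 h at room temperature, readout 45 min post-stimulation. Signal: fluorescence, membrane potential probe.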
NPY-Y2 PAM-ag = NPY-Y2 potentiators or agonists, primary screen, cell-based; cells expressing NPY-Y2, potentiator/agonist read-out; Neuropeptide Y receptor type 2 (Homo sapiens), P49146; activation, % at 3.6 µM; 220,000 compounds, 0.45% hits; in the data active means activation above about 27%;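 further: cells stimulated with NPY near EC25 plus isoproterenol at EC100; 0% = vehicle plus submaximal agonist and 100% = vehicle plus saturating agonist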
An asterisk follows results filed as active; nt = no result shown. A selection: hits, their analogues and other compounds. The true share with any hit is near 2.3%.

SMILES	Tb hexokinase	Calpain2 inh	NPY-Y2 antag	NPY1 pot ag	NPY-Y1 antag	NPY-Y2 PAM-ag
O=C(O)C1CC=CCC1C(=O)Nc1cccnc1 (configuration not stated)	0	-15	nt	18	3	4
CC(C)c1onc(C(=O)Nc2cccc(Cl)c2)c1[N+](=O)[O-]	-4	84*	nt	-2	3	-7
CC(C)c1ccc(C(C(=O)NC2CCCCC2)N(C(=O)c2ccccn2)c2cccnc2)cc1 (configuration not stated)	0	-3	nt	16	-3	-5
Nc1nc(-c2ccc3c(c2)OCCO3)cs1	-2	1	6	-15	20*	-10
Cc1cc(C)nc(SCc2nnc(SCC(N)=O)o2)n1	8	15	nt	20	-1	-7
COc1ccc(NC(=O)CN2CCN(S(=O)(=O)c3ccc(Cl)cc3)CC2)cc1Cl	3	-18	-1	8	6	17
CCc1cccc(CC)c1NC(=O)c1cc(CN2C(=O)c3ccccc3C2=O)ccc1OC	35	50*	3	-10	3	15
Cn1nc(C(F)(F)F)c(-c2ccc(F)cc2)c1NC(=O)c1ccco1	-12	-10	nt	6	nt	-1
Cc1cccn2c(Nc3ccccc3)c(-c3ccccn3)nc12	-3	22	nt	-21	6	11
c1ccc2c(c1)nnn2-c1ncnc2sc3c(c12)CCCC3	-5	-157	6	-18	8	-23
O=C(NC1CCCCC1)C(c1ccccc1)N(Cc1ccco1)C(=O)Cn1cnc2ccccc21 (configuration not stated)	-6	2	55*	-130	78*	-97
CCOc1ccc(-n2c(SCc3ccc(C#N)cc3)nnc2-c2cccnc2)cc1	0	-7	26*	-17	45*	-11
COc1ccc(C)cc1NC(=O)CSc1nnc(COc2ccc(Cl)cc2)n1Cc1ccco1	17	39	5	4	0	11
CCCN(CCC)C(=O)Nc1cc(Cl)ccc1OC	-7	20	nt	-7	nt	5
Cc1ccc(C(=O)c2cc([N+](=O)[O-])ccc2N2CCCCC2)c(C)c1	2	14	22*	-28	30*	-20
COc1ccc(C)cc1N(C(=O)COc1cccc(F)c1)c1nc2ccccc2s1	-3	8	7	7	3	5
Cn1c(N)c(C(=O)COC(=O)CCC2CCCCC2)c(=O)n(C)c1=O	-5	78*	nt	16	0	-2
Cc1cc(C(N)=O)nn1-c1c(Cl)cc(Cl)cc1Cl	-6	24	nt	20	nt	3
Cc1cccc(C)c1NC(=S)NC(C)CCc1ccccc1 (configuration not stated)	2	31	4	-22	5	-3
O=C(CC1C=Cc2ccccc2N1C(=O)c1ccccc1)c1ccccc1 (configuration not stated)	-9	28	nt	4	nt	0
CC1CCC(C(C)C)C(OC(=O)Cn2c(-c3ccccc3)[n+](C)c3ccccc32)C1 (configuration not stated)	14	12	80*	-129	112*	-37
Clc1ccc(CN2C3=NCCN3c3ccccc32)cc1Cl	5	-26	18*	-11	39*	-3
COc1cccc(CNCc2cccnc2)c1OCc1ccccc1	-4	-12	nt	13	8	-18
Cc1ccc(C(=O)C(C)OC(=O)c2ccccc2[N+](=O)[O-])cc1 (configuration not stated)	25	21	2	-11	6	3
O=C(Cn1nc(C(=O)O)c2ccccc2c1=O)Nc1ccc2c(c1)C(=O)c1ccccc1C2=O	-10	19	nt	10	nt	-6
SMILES	Tb hexokinase	Calpain2 inh	NPY-Y2 antag	NPY1 pot ag	NPY-Y1 antag	NPY-Y2 PAM-ag
O=C(O)c1cccc(NC(=S)NC(=O)c2ccc(-c3ccccc3)cc2)c1	7	70*	nt	4	6	0
OCC1C2c3ccccc3C(c3ccccc32)C1CO (configuration not stated)	-10	-19	nt	2	nt	-12
Cn1nc(C(F)(F)F)c(-c2ccc(Br)cc2)c1NC(=O)Nc1ccc(F)cc1F	-16	-4	nt	108*	nt	99*
COC(=O)CNC(=O)c1ccc(F)cc1	-6	19	nt	-10	nt	2
Cc1ccc(C(C#N)c2ccc3c(C(F)(F)F)cc(C(F)(F)F)nc3n2)cc1 (configuration not stated)	-3	55*	-2	17	-3	-1
Cc1c(CCO)c(=O)[nH]n1C(=O)c1ccc(F)cc1	-5	-19	4	-12	3	3
O=C(O)c1cc([N+](=O)[O-])ccc1N1CCCCC1	-7	33	0	-34	2	-13
Cc1ccc(C(=O)C[n+]2cc(-c3ccc(C)cc3)n3c2CCCCC3)cc1	3	31	32*	-35	79*	-10
Cc1ccccc1Nc1c(-c2cccnc2)nc2ccc(Br)cn12	-3	7	nt	79*	-12	74*
O=C(O)COc1ccc2c(-c3ccccc3)cc(=O)oc2c1	-24	nt	7	-23	20*	-41
CCOC(CNC(=O)Cn1nc(C)c2ccccc21)OCC	2	-34	nt	28	-2	11
CCOC(=O)Cn1c(=O)cc(C)c2cccc(C)c21	1	73*	nt	-8	5	-8
NS(=O)(=O)c1cccc(NS(=O)(=O)c2ccc(/C=C/C(=O)O)cc2)c1	-12	0	nt	15	nt	8
O=[N+]([O-])c1cccc(S(=O)(=O)c2ccc(NCCO)c([N+](=O)[O-])c2)c1	-13	-18	nt	13	-7	-2
CC(C)C(=O)N1CCN(c2ccccc2NC(=O)Cc2ccc(Cl)cc2)CC1	-6	1	20*	-6	44*	-6
O=C(O)c1cccnc1SC1CC(=O)N(c2ccc(OC(F)F)cc2)C1=O (configuration not stated)	-6	19	nt	-17	nt	4
CN1C=CC=C/C1=C1\SC(=S)N(C2CCCCC2)C1=O	-10	7	-2	114*	-10	106*
Cc1occc1C(=O)NCCCCNC(=O)c1ccoc1C	6	-24	0	-25	0	5
CCCOc1ccccc1/C=C(\C#N)C(=O)Nc1cccnc1	-19	11	nt	7	nt	-3
Cc1cc(N=Nc2ccccc2)c(NCC(O)C(O)C(O)CO)cc1C (configuration not stated)	-16	-14	nt	73*	-16	57*
OC(c1cc(C(F)(F)F)nc2c(Cl)cc(Cl)cc12)C1CCCCN1 (configuration not stated)	-2	9	nt	66*	nt	62*
O=C(OCCN1C(=O)c2cccc3c(N4CCOCC4)ccc(c23)C1=O)c1ccccc1Cl	27	6	24*	-39	57*	10
